Most compounds without a hit are left out; they make up all but 1.3% or so of the library.
HTRA1 inh: blocks human HTRA1 serine peptidase. Q92743. recombinant HTRA1, FP-rhodamine activity-based probe, fluorescence polarization. inhibition, % at 5.96 µM. 340,000 tested, 0.5% active. AID 504803; in the data active means inhibition above about 36%
DDE Tn7 FP inh: disrupts Tn7 cyclic peptide binding to fibrin D-Dimer-E complex; P02675; FP displacement of FITC-Tn7 peptide from fibrin DD(E); 0% = median of compound wells per plate; inhibition, % at 8.3 µM; 370,000 tested, 0.13% active; AID 720508;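 active means inhibition above the mean of compounds falling within the control limits plus 3 SD of them, cut at about 14% in these data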
Target sequence (P02675 whole entry, looked up): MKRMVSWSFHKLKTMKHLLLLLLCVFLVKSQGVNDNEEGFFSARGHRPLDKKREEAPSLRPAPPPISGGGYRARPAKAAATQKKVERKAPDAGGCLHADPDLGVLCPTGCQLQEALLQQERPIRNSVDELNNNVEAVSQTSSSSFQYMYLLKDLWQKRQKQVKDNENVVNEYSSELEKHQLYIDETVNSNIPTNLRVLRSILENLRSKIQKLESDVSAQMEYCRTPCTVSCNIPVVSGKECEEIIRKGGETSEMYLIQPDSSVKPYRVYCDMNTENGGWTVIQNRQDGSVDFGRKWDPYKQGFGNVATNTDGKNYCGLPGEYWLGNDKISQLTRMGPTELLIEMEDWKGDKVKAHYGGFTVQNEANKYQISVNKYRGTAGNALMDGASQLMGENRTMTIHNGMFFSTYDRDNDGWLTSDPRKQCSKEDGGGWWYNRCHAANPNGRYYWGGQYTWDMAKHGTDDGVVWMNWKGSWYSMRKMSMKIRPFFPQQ
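Assay system: human fibrin DD(E) protein / Input: 2 µM fibrin DD(E) / Benchmarks: high control of 10 µM Aha-Tn7 peptide / Measured by: fluorescence polarization of the labelled Tn7 tracer / Medium: Tris buffer with calcium and detergent, pH 7.8 / Timing: 10 min compound pre-incubation, 3 h probe incubation at room temperature / Repeats: one replicate per compound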
ABHD4 inh: inhibitors of mouse ABHD4. 370,000 tested, 0.54% active. AID 720543. inhibition, % at 8.92 µM. purified mABHD4, FP-Rh probe fluorescence polarization;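 active means inhibition exceeding the mean over every tested compound plus 3 SD, cut at about 30% in these data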
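Assay system: wild-type mouse ABHD4 protein; compound: single nominal dose of 8.92 µM, 0.89% DMSO final; schedule: 45 min + 60 min at 25 °C; measured by: FP readout, ex 525 nm / em 598 nm; evaluation: % inhibition of FP-Rh probe binding versus controls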
TCR-CD3 inh: inhibitors of human TCR-CD3 interaction; TAMRA-labeled TCR probe fluorescence, biochemical; inhibition, % at 9.4 µM; 360,000 tested, 0.37% active; AID 651800; in the data active means inhibition above about 19%;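 further: recombinant mutant TCR 2C K166C tagged with TAMRA read by polarization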
DDE Tn6 FP inh: inhibitors of Tn6 peptide binding to human fibrin DD(E) | Fibrin DD(E) TRITC-Tn6 fluorescence polarization displacement | AID 720509 | inhibition, % at 8.3 µM | 370,000 tested, 0.21% active;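 active means inhibition above a per-campaign cutoff: mean of compounds within control limits plus 3 SD, cut at about 15% in these data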
mABHD4 conf: ABHD4 (mouse) inhibition, FP confirmation; inhibition, % at 8.92 µM; purified mABHD4, FP-Rh probe fluorescence polarization; AID 720658; 1,800 tested, 55% active; shares compounds with ABHD4 inh;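 active means mean inhibition across replicates above the hit cutoff set in the primary screen, cut at about 30% in these data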
Hits are given with their value; . = inactive; / = no result given; ! = a repeat was not active.

SMILES	HTRA1 inh	DDE Tn7 FP inh	ABHD4 inh	TCR-CD3 inh	DDE Tn6 FP inh	mABHD4 conf
COc1cc(/C=C2/C(=O)NN(c3cccc(Cl)c3)C2=O)cc(OC)c1O	.	.	36	.	.	.
Cc1ccc(S(=O)(=O)N(C(=O)c2ccco2)c2cc3sc(=O)oc3c3ccccc23)cc1	.	.	50.2	.	.	.
CN(C)c1ccc(S(=O)(=O)N2CCCCC2)cc1NC(=O)C1CSC2(C)CCC(=O)N12 (stereo unspecified)	.	.	.	.	.	/
COc1ccc(C(=O)n2nc(C)cc2Nc2ccccc2)cc1	.	.	.	.	.	/
CCOC(=O)c1nnn2c1nc(N(CC)CC)c1ccccc12	.	.	.	.	.	/
COc1ccccc1-c1nnc(SCC(=O)O)n1C	.	.	.	.	.	/
Nc1sc2c(c1C(=O)NCCc1ccccc1)CCCC2	/	.	37	.	28	.
COc1ccc(S(=O)(=O)N(C(=O)c2ccco2)c2cc3sc(=O)oc3c3ccccc23)cc1	.	.	53.9	.	.	30.5
CCOC(=O)/C=C/C(=O)OCc1csc(CC(=O)Nc2ccccc2C)n1	.	.	29.9	.	.	39.9
Cc1ccc(C)c(OCC(O)CNC2CCCC2)c1 (stereo unspecified)	.	.	38.5	.	.	.
O=[N+]([O-])c1ccc(/C=N/N=C/c2ccc([N+](=O)[O-])o2)o1	.	.	.	.	.	/
C/C(=N\Nc1nc2ccccc2[nH]1)c1ccccn1	.	.	36	.	.	.
C[C@@H]1C[C@H]2[C@@H](Cc3ccccc3)C(=O)N3[C@H](c4ccccc4)[C@H](C)C[C@H]3[C@@H](Cc3ccccc3)C(=O)N2[C@@H]1c1ccccc1	/	.	50	/	.	39
CCC(NC(=O)c1ccccc1O)c1ccccc1 (stereo unspecified)	.	.	.	.	.	/
CC(=O)Nc1ccc(Nc2ccc3c4c(cc(=O)n3C)-c3ccccc3C(=O)c24)cc1	.	.	.	.	.	/
CC(C)(C)c1ccc(S(=O)(=O)Nc2noc3ccccc23)cc1	.	.	30	.	.	.
CC(=O)N1CCN(c2ccc(NCc3ccc(Br)o3)cc2)CC1	.	.	38	.	.	.
C[n+]1c2cc(N)ccc2cc2ccc(N)cc21	.	.	30!	.	.	43
Cc1ccc(C(=O)O)cc1-c1ccc(/C=C2/NC(=O)N(c3ccccc3)C2=O)o1	.	.	46	.	.	30
N#Cc1c2c(c(Nc3ccc(F)cc3)n3c1nc1ccccc13)CCCC2	.	.	.	.	.	/
COc1cc(/C=C/C(=O)Nc2ccncc2)cc(OC)c1OC	.	.	.	.	.	/
Cc1n[nH]c(=S)n(NC(=O)/C=C/C(=O)Nn2c(=S)[nH]nc(C)c2=O)c1=O	.	.	37.7	.	.	.
COc1ccc(NC(=S)N(CCCN2CCCCCC2)Cc2cccs2)cc1	.	.	.	.	.	/
CC1Cc2ccccc2N1C(=O)COC(=O)c1c2c(nc3ccccc13)CCCCC2 (stereo unspecified)	.	.	.	.	.	/
O=C(CSc1nc2ccccc2s1)Nc1ccc(Cl)c(C(=O)O)c1	.	.	.	.	.	/
SMILES	HTRA1 inh	DDE Tn7 FP inh	ABHD4 inh	TCR-CD3 inh	DDE Tn6 FP inh	mABHD4 conf
CCOc1ccc2[nH]c3c(NCCC(C)C)ncnc3c2c1	.	.	39	.	.	39
COc1cccc(/C=C2/C(=O)NN(c3ccc(C)c(C)c3)C2=O)c1	.	.	35	.	.	.
Cc1cccc(NC(=O)CN2C(=O)S/C(=C\c3ccc(O)c([N+](=O)[O-])c3)C2=O)c1	.	.	34	.	.	60
O=C1NC[C@H](Cc2ccccc2)N(C[C@H]2CCCN2C[C@H](Cc2ccccc2)N2C[C@H](Cc3ccccc3)N(CCc3ccccc3)C(=O)C2=O)C1=O	.	.	.	.	.	/
COc1ccc(OCC(=O)NC2CCSc3ccccc32)cc1 (stereo unspecified)	.	.	.	.	.	/
COc1cc(/C=C2/C(=O)NN(c3ccc(C)c(Cl)c3)C2=O)cc([N+](=O)[O-])c1O	.	.	63	.	.	56
Cc1ccc(OC(=S)Nc2ccc(O)cc2)cc1	.	.	44	.	.	.
Cc1ccc(-c2csc(N(CCO)CCCn3c(C(F)(F)F)nc4ccccc43)n2)cc1	.	.	.	.	.	/
CCN(CC)S(=O)(=O)c1ccc(N2CCCCC2)c(NC(=O)C2CSC3(C)CCC(=O)N23)c1 (stereo unspecified)	.	.	39.9	.	.	36.4
CC(/C=C/c1ccco1)=N\NC(=O)c1cccnc1	.	.	.	.	.	/
NS(=O)(=O)c1ccc(-c2ccc(/C=C3\NC(=S)NC3=O)o2)cc1	.	.	39	.	.	.
O=C(COc1cnc2ccccc2n1)NCCC1=CCCCC1	.	.	.	.	.	/
CCOc1ccc(NC(=O)NNC(=O)COc2ccc3ccccc3c2)cc1	.	.	.	.	.	/
Cc1ccc(NC(=S)NNc2ncc(C(F)(F)F)cc2Cl)c(C)c1	.	.	.	.	.	/
O=C(Nc1ccccc1OC(F)F)c1ccc(S(=O)(=O)N2CCOCC2)cc1	.	.	.	.	.	/
COc1ccc(COc2cc(-c3cccc(OC)c3)nc3ccc(NC(=O)c4ccc(OC)cc4)cc23)cc1	.	.	.	.	.	/
CC1=C(CCN2CCN(C3CCCC3)C(CCO)C2)C(C)(C)CCC1 (stereo unspecified)	.	.	61.2	.	.	.
CC(=O)Nc1ccc(C(=O)NN2C(=O)NC3(CCCCC3)C2=O)cc1	.	.	.	.	.	/
O=C(c1cc([N+](=O)[O-])ccc1Cl)N1CCN(c2ccc([N+](=O)[O-])cc2)CC1	.	.	40	.	.	.
CC(CN1CCN(Cc2ccccc2)CC1)c1ccccc1 (stereo unspecified)	.	.	29.5	.	.	.
Brc1cc2c(cc1C1Nc3ccccc3C3C=CCC31)OCO2 (stereo unspecified)	.	.	.	.	.	/
OC(CCN1CC2CCC(CC2)C1)(Cc1ccccc1)c1ccco1 (stereo unspecified)	.	.	37	.	.	.
O=c1c(-c2ccco2)nc2ccccc2n1C(c1ccccn1)c1nc2ccccc2[nH]1 (stereo unspecified)	/	.	37.6	.	.	.
CN(C)CCNc1ncnc2c1ncn2[C@H]1CN(Cc2ccc3c(c2)OCO3)C[C@@H](CO)O1	/	.	34	.	.	.
CC1CCN(c2c(NCc3ccc(C(=O)NCC4COc5ccccc5O4)cc3)c(=O)c2=O)CC1 (stereo unspecified)	.	.	.	.	.	/
COc1ccccc1-c1cc(C(=O)NCc2ccc(Cl)cc2)no1	.	.	.	.	.	/
Cc1ccc(NCC(O)C(O)C(O)CO)cc1C (stereo unspecified)	.	.	.	.	.	/
CN(C)c1ccc(N=Nc2ccccc2C(=O)OCC(=O)NCC2CCCCC2)cc1	.	.	42	.	.	40
CCN(CC)c1ccc(/C=N/Nc2nc3ccccc3[nH]2)cc1	.	.	30	.	.	47
